This note sets out measurements from ChEMBL document CHEMBL3351561, “Discovery of 9-(1-anilinoethyl)-2-morpholino-4-oxo-pyrido[1,2-a]pyrimidine-7-carboxamides as PI3Kβ/δ inhibitors for the treatment of PTEN-deficient tumours” (Bioorg Med Chem Lett, 2014).

Series [1] is described as follows: Solubility of the compound in phosphate buffer at pH 7.4. The class given is physicochemical. In outline:
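Solubility was measured from solid material in phosphate buffer at pH 7.4.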

Series [2] deals with Phosphatidylinositol 4,5-bisphosphate 3-kinase catalytic subunit beta isoform (Homo sapiens, UniProt P42338). Put plainly: Inhibition of PI3Kbeta in human MAD-MB-468 cells assessed as inhibition of Ser473 Akt phosphorylation by cellular potency assay.
Series [3] is described as follows: Intrinsic clearance in human hepatocytes measured per 10^6 cells. The class given is ADME, cell-based, Hepatocyte. The following applies: read-out: CLH. In outline:
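Intrinsic clearance was measured in human hepatocytes and is expressed in µL/min/10^6 cells.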

Series [4] can be described thus: Buffer/octanol partition coefficient, log D of the compound at pH 7.4 by shake flask method. The class given is physicochemical. In outline: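 LogD at pH 7.4 was measured by shake-flask with a buffer/octanol volume ratio of 100:1.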
Series [5] can be described thus: Apparent permeability from apical (pH 6.5) to […] of human Caco2 cells. Particulars: Caco-2, pH 6.5. The class given is ADME, cell-based. In general terms: Caco-2 monolayers are a common model of the intestinal barrier.

What is called solubility is the dissolved amount per volume that the medium holds. Read a low solubility as little dissolved substance. The term IC50 denotes the midpoint of a concentration-inhibition curve. As a reminder, the logD is lipophilicity at a set pH, counting ionised and neutral species. Read a low logD as lower lipophilicity. One may read the Papp A→B as how fast a substance crosses the layer from the apical side.

Molecules are shown by their SMILES. Values after ≈ are worked out from the molar mass of the structure shown.

Chain of Phosphatidylinositol 4,5-bisphosphate 3-kinase catalytic subunit beta isoform (P42338 whole entry, canonical isoform): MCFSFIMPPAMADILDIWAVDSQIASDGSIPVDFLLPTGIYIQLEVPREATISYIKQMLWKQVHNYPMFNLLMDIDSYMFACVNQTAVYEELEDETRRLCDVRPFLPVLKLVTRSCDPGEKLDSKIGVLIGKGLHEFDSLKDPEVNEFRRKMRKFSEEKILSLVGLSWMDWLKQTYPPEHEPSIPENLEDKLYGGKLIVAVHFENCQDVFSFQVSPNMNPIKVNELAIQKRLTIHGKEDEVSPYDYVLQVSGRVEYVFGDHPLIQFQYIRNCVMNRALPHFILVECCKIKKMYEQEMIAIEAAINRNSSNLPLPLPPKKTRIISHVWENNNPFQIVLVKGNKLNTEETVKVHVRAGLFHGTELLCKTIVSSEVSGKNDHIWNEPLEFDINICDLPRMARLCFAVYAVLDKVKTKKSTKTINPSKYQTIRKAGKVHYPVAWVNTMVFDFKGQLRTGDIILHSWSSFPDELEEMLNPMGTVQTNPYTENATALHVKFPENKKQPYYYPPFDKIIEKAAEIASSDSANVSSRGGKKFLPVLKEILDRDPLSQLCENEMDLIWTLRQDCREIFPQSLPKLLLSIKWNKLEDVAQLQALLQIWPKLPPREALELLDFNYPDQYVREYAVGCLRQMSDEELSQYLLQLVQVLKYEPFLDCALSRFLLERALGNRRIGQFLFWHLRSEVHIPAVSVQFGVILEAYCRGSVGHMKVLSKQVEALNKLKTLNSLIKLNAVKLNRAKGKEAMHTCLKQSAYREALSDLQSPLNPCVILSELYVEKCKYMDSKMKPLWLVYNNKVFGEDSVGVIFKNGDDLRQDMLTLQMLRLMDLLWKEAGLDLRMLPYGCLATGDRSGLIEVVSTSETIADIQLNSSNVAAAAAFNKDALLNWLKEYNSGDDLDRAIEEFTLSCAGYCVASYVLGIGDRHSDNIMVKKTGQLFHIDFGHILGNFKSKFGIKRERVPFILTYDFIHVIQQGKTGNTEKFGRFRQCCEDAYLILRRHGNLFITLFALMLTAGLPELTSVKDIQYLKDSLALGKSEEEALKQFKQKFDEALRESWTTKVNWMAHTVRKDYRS

On to `C[C@@H](Nc1cc(F)cc(F)c1)c1cc(C(=O)N2CCOCC2)cn2c(=O)cc(N3CCOCC3)nc12`, for which, in series [1], the solubility was 316 µM (≈ 158 µg/mL). Besides, the IC50 in series [2] came out at 25 nM. Moreover, the hepatocyte CLint in series [3] was found to be 6 µL/min/1e6 cells. In series [4], the log distribution coefficient (logD) is 2.7.

For `C[C@@H](Nc1cc(F)cc(F)c1)c1cc(C(=O)N2CCN(C)CC2)cn2c(=O)cc(N3CCOCC3)nc12`, the Papp A→B in series [5] came to 9 ×10⁻⁶ cm/s. This compound also had a solubility in series [1] of over 1500 µM. For the same compound, the IC50 in series [2] amounted to 29 nM. For the same compound, the hepatocyte CLint in series [3] came to 6 µL/min/1e6 cells. The same compound showed a logD in series [4] of 2.6.

As for `Cc1cc(C(C)Nc2cccc(Cl)c2)c2nc(N3CCOCC3)cc(=O)n2c1` (centres undefined), in series [2], the 50% inhibitory concentration (IC50) worked out at 17 nM.

Consider `Cc1cc(C(C)Nc2cc(F)cc(F)c2)c2nc(N3CCOCC3)cc(=O)n2c1` (centres undefined), for which the half-inhibitory concentration (IC50) in series [2] is 9 nM.

As for `CC(Nc1ccc(Cl)cc1)c1cc(C(=O)NCCN(C)C)cn2c(=O)cc(N3CCOCC3)nc12` (racemic), the IC50 in series [2] was determined as 75 nM.

In the case of `CC(Nc1cccc(F)c1)c1cc(C(=O)N(C)C)cn2c(=O)cc(N3CCOCC3)nc12` (racemic), the Papp A→B in series [5] turned out to be 39 ×10⁻⁶ cm/s. In series [1], the solubility was 23 µM (≈ 10.1 µg/mL). The half-maximal inhibitory concentration (IC50) in series [2] was 39 nM. Further, in series [3], the hepatocyte CLint came out at 45 µL/min/1e6 cells.

In the case of `CC(Nc1cccc(F)c1F)c1cc(C(=O)N(C)C)cn2c(=O)cc(N3CCOCC3)nc12` (racemic), the concentration in solution in series [1] (solubility) was 28 µM (≈ 12.8 µg/mL). Besides, the IC50 in series [2] stood at 73 nM. Further, in series [3], the hepatocyte CLint turned out to be 9 µL/min/1e6 cells. This compound also showed a logD in series [4] of 2.7.

`CC(Nc1cc(F)cc(F)c1)c1cc(C(=O)N(C)CCO)cn2c(=O)cc(N3CCOCC3)nc12` (racemic) registered a solubility in series [1] of 930 µM (≈ 453 µg/mL). For the same compound, the IC50 in series [2] was determined as 8 nM. In addition, in series [3], the hepatocyte CLint came to 10 µL/min/1e6 cells. The compound further gave a log distribution coefficient (logD) in series [4] of 2.1.

As for `Cc1cccc(NC(C)c2cc(C)cn3c(=O)cc(N4CCOCC4)nc23)c1` (racemic), the half-maximal inhibitory concentration (IC50) in series [2] turned out to be 81 nM.

Take `Cc1cc(C(C)Nc2ccc(F)cc2)c2nc(N3CCOCC3)cc(=O)n2c1` (racemic): the 50% inhibitory concentration (IC50) in series [2] worked out at 190 nM.

With `CC(Nc1cccc(Cl)c1)c1cc(C(=O)NCCN(C)C)cn2c(=O)cc(N3CCOCC3)nc12` (racemic), the IC50 in series [2] is 10 nM.

As for `CC(Nc1ccccc1Cl)c1cc(C(=O)NCCN(C)C)cn2c(=O)cc(N3CCOCC3)nc12` (racemic), the IC50 in series [2] stood at 7 nM.

Consider `CC(Nc1ccc(F)cc1)c1cc(C(=O)NCCN(C)C)cn2c(=O)cc(N3CCOCC3)nc12` (racemic), for which the Papp A→B in series [5] was 0.2 ×10⁻⁶ cm/s. Further, the IC50 in series [2] turned out to be 12 nM. The compound further gave a logD in series [4] of 1.8.

With `CC(Nc1cccc(F)c1)c1cc(C(=O)NCCN(C)C)cn2c(=O)cc(N3CCOCC3)nc12` (racemic), the Papp A→B in series [5] stood at 0.3 ×10⁻⁶ cm/s. Further, the IC50 in series [2] was determined as 2 nM. This compound also yielded a logD in series [4] of 2.

On to `CC(Nc1ccccc1F)c1cc(C(=O)NCCN(C)C)cn2c(=O)cc(N3CCOCC3)nc12` (racemic), for which, in series [5], the Papp A→B amounted to 0.8 ×10⁻⁶ cm/s. In series [2], the IC50 is 23 nM. The compound also displayed a logD in series [4] of 1.9.

With `CC(Nc1cccc(C(F)(F)F)c1)c1cc(C(=O)NCCN(C)C)cn2c(=O)cc(N3CCOCC3)nc12` (racemic), the half-inhibitory concentration (IC50) in series [2] turned out to be 74 nM.

Take `Cc1ccc(NC(C)c2cc(C(=O)NCCN(C)C)cn3c(=O)cc(N4CCOCC4)nc23)cc1` (racemic): the IC50 in series [2] came to 530 nM.

Regarding `CC(Nc1cc(F)cc(Cl)c1)c1cc(C(=O)N(C)C)cn2c(=O)cc(N3CCOCC3)nc12` (single isomer, unassigned; (-)), the IC50 in series [2] was 11 nM. Besides, the hepatocyte CLint in series [3] stood at 19 µL/min/1e6 cells. In series [4], the logD is 3.5.

Consider `CC(Nc1cc(F)c(F)c(F)c1)c1cc(C(=O)N(C)C)cn2c(=O)cc(N3CCOCC3)nc12` (single isomer, unassigned; (-)), for which the concentration in solution in series [1] (solubility) came to 10 µM (≈ 4.75 µg/mL). In addition, the IC50 in series [2] was 11 nM. Further, the hepatocyte CLint in series [3] is 13 µL/min/1e6 cells.

In turn, `CC(Nc1cc(F)cc(F)c1F)c1cc(C(=O)N(C)C)cn2c(=O)cc(N3CCOCC3)nc12` (single isomer, unassigned; (-)) had a solubility in series [1] of 46 µM (≈ 21.9 µg/mL). Besides, in series [2], the IC50 worked out at 25 nM. For the same compound, the hepatocyte CLint in series [3] was 15 µL/min/1e6 cells. Moreover, the logD in series [4] came out at 2.9.
